The list is not random: actives were taken first. Their share in the collection is about 3.1%.
hERG protect: compounds protecting human hERG from proarrhythmic drug block. Q12809. CHO-hERG, FluxOR thallium flux, dofetilide IC70 present. activation (rescue from dofetilide block), less the hit threshold, % at 10 µM. hit rate 0.51% among 310,000;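 active = activation above the mean of controls blocked by dofetilide plus 5 SD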;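 note: thallium influx through hERG after potassium depolarization seen as dye fluorescence rise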
KCNQ1 inh: human KCNQ1 channel inhibition; P51787; CHO-K1 KCNQ1, FluxOR thallium flux fluorescence; active compounds read high; B-score at 10 µM; hit rate 1.3% among 310,000; AID 2642;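 active = compounds whose thallium flux B-score, printed positive for inhibition, exceeds three library SD while starting fluorescence stays within three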;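 note: channel opened by potassium depolarization with thallium stimulus after 20 min compound exposure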
KCNK9 inh: human KCNK9 channel inhibition | Q9NPC2 | HEK293 KCNK9, FluxOR thallium flux fluorescence; active compounds read low | B-score at 10 µM | hit rate 1.2% among 310,000 | AID 488922;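 active = ratio B-score over 3 SD below the library mean, with starting fluorescence within 5 SD of its mean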;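 note: negative B-score means less thallium flux so channel inhibition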
Target sequence (Q9NPC2 whole entry, looked up): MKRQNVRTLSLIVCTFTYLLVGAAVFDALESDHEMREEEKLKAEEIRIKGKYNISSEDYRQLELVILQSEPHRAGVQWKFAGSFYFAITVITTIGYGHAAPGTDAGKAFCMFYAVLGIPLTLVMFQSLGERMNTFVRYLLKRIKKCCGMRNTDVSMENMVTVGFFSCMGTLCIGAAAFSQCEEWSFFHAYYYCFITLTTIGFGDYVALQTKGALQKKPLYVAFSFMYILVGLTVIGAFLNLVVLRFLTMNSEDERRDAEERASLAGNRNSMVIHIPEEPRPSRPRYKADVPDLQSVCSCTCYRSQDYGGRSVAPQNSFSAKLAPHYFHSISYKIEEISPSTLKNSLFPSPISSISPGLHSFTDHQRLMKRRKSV
KCNQ1 act: potentiators or activators of human KCNQ1 potassium channel; hit rate 0.35% among 310,000; P51787; CHO-K1 KCNQ1, thallium flux FluxOR fluorescence; active compounds read high; B-score at 10 µM; AID 2648;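 active = fluorescence ratio B-score, a plate-corrected score, at least three library SD, with initial intensity B-score within 5 SD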
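Medium – assay buffer, equal DMSO in all wells · Material – CHO-K1 cell line with stable KCNQ1 potassium channel expression · Signal – kinetic FluxOR thallium fluorescence, 10-s 1-Hz baseline, 110-s post-stimulus read · Compound – single concentration per compound, DMSO matched to controls · Schedule – 37 °C overnight plating, 90-min dark dye load, 20-min compound pretreatment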
KCNK3 inh: human KCNK3 channel inhibition, primary screen | hit rate 0.84% among 340,000 | CHO-KCNK3 thallium flux, FluxOR fluorescence; active compounds read low | B-score at 10 µM | O14649;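 active = B-score under library mean minus 4 SD, starting fluorescence ratio at most library mean plus 5 SD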;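 note: more negative B-score means stronger inhibition of thallium flux through KCNK3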
Numbers without * were called inactive.

Screening COc1cccc(/C=N/n2c(SC)nnc2-c2ccccc2)c1OC returned hERG protect -11.9, KCNQ1 inh inactive, KCNK9 inh inactive, KCNQ1 act inactive and KCNK3 inh inactive.
Screening Fc1cccc2sc(N3CCCCC3)nc12 returned hERG protect -8.1, KCNQ1 inh inactive, KCNK9 inh inactive, KCNQ1 act inactive and KCNK3 inh inactive.
`Cc1ccc(C2=CSC3=NS(=O)(=O)CCN23)cc1` gave hERG protect 0.9, KCNQ1 inh inactive, KCNK9 inh inactive, KCNQ1 act 9* and KCNK3 inh inactive.
For O=C1c2ccccc2NC(c2cccc([N+](=O)[O-])c2)N1CCc1ccccc1 (configuration not stated) the results were hERG protect -8.8, KCNQ1 inh inactive, KCNK9 inh -6.58*, KCNQ1 act inactive and KCNK3 inh inactive.
Cc1[nH]n(-c2nc(-c3ccc(Cl)cc3)cs2)c(=O)c1N=Nc1ccc(O)cc1 was read as hERG protect -7.9, KCNQ1 inh 8*, KCNK9 inh inactive, KCNQ1 act inactive and KCNK3 inh inactive.
C/C(=N\OCC(=O)Nc1ccc(OC(F)(F)F)cc1)c1ccc2c(c1)OCCO2 was read as hERG protect -5.8, KCNQ1 inh inactive, KCNK9 inh inactive, KCNQ1 act 10* and KCNK3 inh inactive.
Cc1ccsc1/C=N/NC(=O)C1CC(=O)N(c2ccccc2)C1 (configuration not stated) was read as hERG protect -6.9, KCNQ1 inh inactive, KCNK9 inh inactive, KCNQ1 act inactive and KCNK3 inh inactive.
CC1CCCC(NC(=O)COC(=O)c2cc(=O)[nH]c3ccccc23)C1C (configuration not stated) was read as KCNK3 inh inactive.
For O=C(CSCc1cnn(-c2ccccc2)c1-n1cccc1)NCc1ccccn1 the results were hERG protect -10.3, KCNQ1 inh inactive, KCNK9 inh inactive, KCNQ1 act inactive and KCNK3 inh inactive.
For COc1ccc(N2CCN(C(=S)NC(=O)c3cccs3)CC2)c([N+](=O)[O-])c1 the results were hERG protect -7.5, KCNQ1 inh inactive, KCNK9 inh inactive, KCNQ1 act 13* and KCNK3 inh inactive.
COc1cc(/C=C/C(=O)OCC(=O)NC(=O)C2COc3ccccc3O2)ccc1OC(F)F (configuration not stated) was read as KCNK3 inh inactive.
For O=C(CN1C(=O)S/C(=C\c2ccccc2)C1=O)Nc1cc([N+](=O)[O-])ccc1O the results were hERG protect -7.0, KCNQ1 inh 8*, KCNK9 inh inactive, KCNQ1 act inactive and KCNK3 inh inactive.
For CNC(=O)CN(c1cccc2ccccc12)S(C)(=O)=O the results were hERG protect 7.0*, KCNQ1 inh inactive, KCNK9 inh inactive, KCNQ1 act inactive and KCNK3 inh inactive.
For C/C(=N\OCc1nc2ccccc2c(=O)n1/N=C/c1cc(C)cc([N+](=O)[O-])c1O)c1ccccc1 the results were hERG protect -16.2, KCNQ1 inh 9*, KCNK9 inh inactive, KCNQ1 act inactive and KCNK3 inh inactive.
For O=c1c2cccnc2n(-c2ccccc2)n1Cc1ccc(Cl)cc1 the results were hERG protect -7.5, KCNQ1 inh inactive, KCNK9 inh inactive, KCNQ1 act 14* and KCNK3 inh inactive.
For CC(=O)NNC(=O)c1sc(=S)n2c1[nH]c(=O)c1sccc12 the results were hERG protect -10.1, KCNQ1 inh inactive, KCNK9 inh inactive, KCNQ1 act inactive and KCNK3 inh inactive.
Screening O=C(N/N=C/c1c(O)ccc2ccccc12)Nc1ccccc1 returned hERG protect -9.2, KCNQ1 inh 6*, KCNK9 inh inactive, KCNQ1 act inactive and KCNK3 inh inactive.
Cc1ccc(NCC(=O)N/N=C\c2ccc[nH]2)cc1 was read as hERG protect -5.1, KCNQ1 inh inactive, KCNK9 inh inactive, KCNQ1 act inactive and KCNK3 inh inactive.
Screening CCCCCc1cc(O)c2c(C)cc(=O)oc2c1 returned hERG protect -15.2, KCNQ1 inh inactive, KCNK9 inh inactive, KCNQ1 act inactive and KCNK3 inh inactive.
O=C1C(Cl)=C(NCCN2CCCCC2)C(=O)c2ccccc21 was read as hERG protect -21.0, KCNQ1 inh 6*, KCNK9 inh inactive, KCNQ1 act inactive and KCNK3 inh inactive.
For COc1cccc(OCCNC(=O)Nc2cc(F)c(F)cc2Cl)c1 the results were hERG protect 6.1*, KCNQ1 inh inactive, KCNK9 inh inactive, KCNQ1 act inactive and KCNK3 inh inactive.
For c1cnc2c(C3NCCc4c3[nH]c3ccccc43)cccc2c1 (configuration not stated) the results were hERG protect -8.9, KCNQ1 inh inactive, KCNK9 inh inactive, KCNQ1 act inactive and KCNK3 inh inactive.
`O=C(Cc1ccccc1)Nc1ncnc2c1C(c1ccccc1)c1c(ccc3ccccc13)O2` (configuration not stated) gave KCNK3 inh inactive.
Screening O=[N+]([O-])c1cccc(-c2cc3ccccc3[nH]2)c1 returned hERG protect -15.6, KCNQ1 inh inactive, KCNK9 inh inactive, KCNQ1 act inactive and KCNK3 inh inactive.
`CCOC(=O)C1CCN(Cc2cnc(Oc3ccc(C(C)(C)C)cc3)s2)CC1` gave hERG protect -19.8, KCNQ1 inh inactive, KCNK9 inh inactive, KCNQ1 act inactive and KCNK3 inh inactive.
Screening O=C(Nc1ccc(C(F)(F)F)cc1)C1(c2ccccc2)CC1 returned hERG protect -9.5, KCNQ1 inh inactive, KCNK9 inh inactive, KCNQ1 act inactive and KCNK3 inh inactive.
For O=C(CCc1ccc(O)cc1)c1c(O)cc(O)cc1O the results were hERG protect -33.4, KCNQ1 inh inactive, KCNK9 inh inactive, KCNQ1 act inactive and KCNK3 inh inactive.
`CC1(N2CCCCC2)CC2(O)C(=[N+]1[O-])CCC/C2=N\O` (configuration not stated) gave hERG protect -6.1, KCNQ1 inh inactive, KCNK9 inh inactive, KCNQ1 act 8* and KCNK3 inh inactive.
Screening Cn1c(=O)c2c(ncn2CC(=O)N/N=C/C(Cl)=C/c2ccccc2)n(C)c1=O returned hERG protect -8.0, KCNQ1 inh inactive, KCNK9 inh inactive, KCNQ1 act 11* and KCNK3 inh inactive.
For O=C1ON=C(c2ccccc2)/C1=C/c1ccco1 the results were hERG protect -24.0, KCNQ1 inh 7*, KCNK9 inh inactive, KCNQ1 act inactive and KCNK3 inh inactive.
Screening COc1ccc(C(=O)NNC(=O)C(=O)Nc2ccc(C)cc2)cc1 returned hERG protect 15.0*, KCNQ1 inh inactive, KCNK9 inh inactive, KCNQ1 act 41* and KCNK3 inh inactive.
For O=NN(CCc1ccncc1)c1ccc(OCc2ccccc2)cc1 the results were hERG protect -20.1, KCNQ1 inh 10*, KCNK9 inh inactive, KCNQ1 act inactive and KCNK3 inh -9.09*.

Compound activity as filed in PubChem BioAssay.
